Measured values as given in ChEMBL document CHEMBL5506014, “Monophosphoryl Lipid A-Rhamnose Conjugates as a New Class of Vaccine Adjuvants” (J Med Chem, 2024).
Activity calls are given as the source filed them.

Key:
Assay type in all cases: functional, organism-based
Settings in all cases: time 38.0 day
Mus musculus [1] = test: Immuno-adjuvant activity in sc dosed C57BL/6J mouse model assessed as increase in anti-KLH IgG antibodies level administered on day 1, 15, 22, and 29 and measured on day 27, 31 and 38 by ELISA analysis
How it was run: (§1)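 Female C57BL/6 mice, 6−8 weeks old, were given s.c. 0.1 mL doses of KLH-sTn (8.0 μg sTn antigen). The conjugate was mixed 1:1 with PBS, Alum, or a liposomal adjuvant. Liposomes were MPLA-Rha conjugate:DSPC:cholesterol at a 10:65:50 molar ratio, hydrated in 20 mM HEPES pH 7.5 with 150 mM NaCl. Pre-immunization day 0 blood served as blank.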

Mus musculus [2] = test: Immuno-adjuvant activity in sc dosed C57BL/6J mouse model assessed as increase in anti-KLH total antibodies level administered on day 1, 15, 22, and 29 and measured on day 27, 31 and 38 by ELISA analysis; how it was run: as §1
Mus musculus [3] = test: Immuno-adjuvant activity in sc dosed C57BL/6J mouse model assessed as increase in anti-KLH IgM antibodies level administered on day 1, 15, 22, and 29 and measured on day 27, 31 and 38 by ELISA analysis; how it was run: as §1
Mus musculus [4] = test: Immuno-adjuvant activity in sc dosed C57BL/6J mouse model assessed as increase in IgG antibody administered on day 1, 15, 22, and 29 and measured on day 27, 31 and 38 by ELISA analysis; how it was run: as §1
Mus musculus [5] = test: Immuno-adjuvant activity in sc dosed C57BL/6J mouse model assessed as increase in IgM antibody level administered on day 1, 15, 22, and 29 and measured on day 27, 31 and 38 by ELISA analysis; how it was run: as §1
Mus musculus [6] = test: Immuno-adjuvant activity in sc dosed C57BL/6J mouse model assessed as increase in anti-KLH antibodies level administered on day 1, 15, 22, and 29 and measured on day 27, 31 and 38 by ELISA analysis; how it was run: as §1
Mus musculus [7] = test: Immuno-adjuvant activity in sc dosed C57BL/6J mouse model assessed as increase in anti-sTn IgG antibodies level administered on day 1, 15, 22, and 29 and measured on day 27, 31 and 38 by ELISA analysis; how it was run: as §1

Measured: Activity

CCCCCCCCCCCC(=O)O[C@H](CCCCCCCCCCC)CC(=O)N[C@H]1[C@H](OC[C@H]2O[C@@H](OCCNC(=O)CCO[C@H]3O[C@@H](C)[C@H](O)[C@@H](O)[C@H]3O)[C@H](NC(=O)C[C@@H](CCCCCCCCCCC)OC(=O)CCCCCCCCCCC)[C@@H](OC(=O)C[C@H](O)CCCCCCCCC)[C@@H]2O)O[C@H](CO)[C@@H](OP(=O)(O)O)[C@@H]1OC(=O)C[C@H](O)CCCCCCCCC
not listed: Mus musculus [6] | Mus musculus [7]
active: all other assays above

CCCCCCCCCCCC(=O)O[C@H](CCCCCCCCCCC)CC(=O)N[C@H]1[C@H](OC[C@H]2O[C@@H](OC)[C@H](NC(=O)C[C@@H](CCCCCCCCCCC)OC(=O)CCCCCCCCCCC)[C@@H](OC(=O)C[C@H](O)CCCCCCCCC)[C@@H]2O)O[C@H](CNC(=O)CCO[C@@H]2O[C@@H](C)[C@H](O)[C@@H](O)[C@H]2O)[C@@H](OP(=O)(O)O)[C@@H]1OC(=O)C[C@H](O)CCCCCCCCC
active: Mus musculus [6] | Mus musculus [4] | Mus musculus [5] | Mus musculus [7]

CCCCCCCCCCCC(=O)O[C@H](CCCCCCCCCCC)CC(=O)N[C@H]1[C@H](OC[C@H]2O[C@@H](OC)[C@H](NC(=O)C[C@@H](CCCCCCCCCCC)OC(=O)CCCCCCCCCCC)[C@@H](OC(=O)C[C@H](O)CCCCCCCCC)[C@@H]2O)O[C@H](CNC(=O)CCO[C@H]2O[C@@H](C)[C@H](O)[C@@H](O)[C@H]2O)[C@@H](OP(=O)(O)O)[C@@H]1OC(=O)C[C@H](O)CCCCCCCCC
active: Mus musculus [4] | Mus musculus [5]

CCCCCCCCCCCC(=O)O[C@H](CCCCCCCCCCC)CC(=O)N[C@H]1[C@H](OC[C@H]2O[C@@H](OCCNC(=O)CCO[C@@H]3O[C@@H](C)[C@H](O)[C@@H](O)[C@H]3O)[C@H](NC(=O)C[C@@H](CCCCCCCCCCC)OC(=O)CCCCCCCCCCC)[C@@H](OC(=O)C[C@H](O)CCCCCCCCC)[C@@H]2O)O[C@H](CO)[C@@H](OP(=O)(O)O)[C@@H]1OC(=O)C[C@H](O)CCCCCCCCC
active: all assays above
